Results pooled from the literature.
Each line is one published result; the experiments were not run side by side.
Matrix: plasma

The AUC(0-inf) of CNC(=O)n1ccc2cc(Oc3ccnc(NC(=O)c4ccc(C5CCN(CCO)CC5)cc4)c3)c(OCCOC)cc21 is reported as 128 ng·h/mL (human; oral, 35 mg, single dose, fasted, healthy volunteers).
The AUC(0-t) of COc1ccc([C@@H](O)c2cc(-c3ncnc4cc(N5CCOCC5)ccc34)c(F)cc2Cl)nn1 is reported as 14100 ng·h/mL (human; oral, 400 mg, single dose, patients).
NC(=S)NN=Cc1ncccc1N has an AUC(0-inf) of 1030 ng·h/mL (human; oral, 150 mg).
Cn1cc(Nc2nc(N)nc(-c3cccc(-n4ccc5cc(C6CC6)cc(F)c5c4=O)c3CO)n2)cn1 has an AUC(0-t) of 11500 ng·h/mL (human; oral, 300 mg, single dose, fasted, healthy volunteers).
With CC(C)n1c(Nc2cccnc2)nc2cnc(Nc3ccc(N4CCN(C)CC4)cc3)nc21 the AUC(0-inf) was 853 ng·h/mL (male human; oral, 100 mg).
CN1CC[C@@H](c2c(O)cc(O)c3c(=O)cc(-c4ccc(C(F)(F)F)cc4Cl)oc23)[C@@H]1CO gave an AUC(0-t) of 3760 ng·h/mL (human; oral, 150 mg, patients).
For Cc1ccc(C(=O)Nc2ccc(CN3CCN(C)CC3)c(C(F)(F)F)c2)cc1C#Cc1cnc2[nH]ncc2c1, the AUC(0-t) was 246 ng·h/mL (human; oral, 40 mg, single dose, healthy volunteers).
For CC[C@H](C)CCCCC(=O)N[C@@H](CCN)C(=O)N[C@H](C(=O)N[C@@H](CCN)C(=O)N[C@H]1CCNC(=O)[C@H]([C@@H](C)O)NC(=O)[C@H](CCN)NC(=O)[C@H](CCN)NC(=O)[C@H](CC(C)C)NC(=O)[C@@H](Cc2ccccc2)NC(=O)[C@H](CCN)NC1=O)[C@@H](C)O, the AUC(0-t) was 19600 ng·h/mL (human; intravenous, 0.75 mg/kg, single dose, infusion).
With Cl.[2H]C([2H])([2H])CC(=O)c1cnc(NC(=O)C2CC2)cc1Nc1cccc(-c2ncn(C([2H])([2H])[2H])n2)c1OC the AUC was 796 ng·h/mL (human; oral, 10 mg, multiple doses, once daily, steady state).
